Measurements as given in ChEMBL document CHEMBL1221405, “Chlorinated iridoid glucosides from Veronica longifolia and their antioxidant activity” (J Nat Prod, 2010).
Values after ≈ are worked out from the molar mass of the structure shown.

Assays:
Type in all cases: functional
[1] = test system: Radical scavenging activity; assay: Antioxidant activity assessed as DPPH radical scavenging activity after 30 mins
In short: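 Compounds in MeOH at various concentrations were added to DPPH in MeOH (80 µg/mL). After 30 min, remaining DPPH was read by absorbance at 520 nm. Scavenging was calculated against a blank (100%) holding only DPPH and solvent.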

[2] = Antioxidant activity assessed as superoxide radical scavenging activity by NBT method
In short: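 Alkaline DMSO method (modified Kunchandy and Rao). Samples in DMSO were mixed with NBT (1 mg/mL in DMSO). Alkaline DMSO (DMSO with 5 mM NaOH in water) was added to give the final mixture. Absorbance was read at 560 nm.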

[3] = Antioxidant activity assessed as nitric oxide scavenging activity after 150 mins by Griess assay
In short: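 Serially diluted samples were mixed with an equal volume of 10 mM sodium nitroprusside in PBS and incubated under light at room temperature for 150 min. After 10 min, nitrite chromophore absorbance was read at 577 nm.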

IC50 [1]	IC50 [2]	IC50 [3]	Compound
< 10 µg/mL	13 µg/mL (≈ 73.8 µM)	> 1000 µg/mL	O=C1O[C@H]([C@@H](O)CO)C(O)=C1O [ASCORBIC ACID]
27 µg/mL (≈ 50.5 µM)	92 µg/mL (≈ 172 µM)	149 µg/mL (≈ 279 µM)	O=C(O[C@H]1[C@@H]2C=CO[C@@H](O[C@H]3O[C@@H](CO)[C@H](O)[C@@H](O)[C@@H]3O)[C@@H]2[C@](O)(CO)[C@@H]1Cl)c1ccc(O)c(O)c1 [LONGIFOLIOSIDES A]
19 µg/mL (≈ 33.9 µM)	199 µg/mL (≈ 355 µM)	285 µg/mL (≈ 508 µM)	O=C(/C=C/c1ccc(O)c(O)c1)O[C@H]1[C@@H]2C=CO[C@@H](O[C@H]3O[C@@H](CO)[C@H](O)[C@@H](O)[C@@H]3O)[C@@H]2[C@](O)(CO)[C@@H]1Cl [LONGIFOLIOSIDE B]

Compound	IC50 [1]	IC50 [2]	IC50 [3]
O=c1c(O)c(-c2ccc(O)c(O)c2)oc2cc(O)cc(O)c12 [QUERCETIN]	< 10 µg/mL	68 µg/mL (≈ 225 µM)	96 µg/mL (≈ 318 µM)
